Data: ChEMBL document CHEMBL4033652, “Design, synthesis, and pharmacological evaluation of 4-azolyl-benzamide derivatives as novel GPR52 agonists” (Bioorg Med Chem, 2017)
Each block holds one compound with its values, some of them ahead of it. The source made the active and inactive calls. The rule behind the calls is not given here.

Experiments:
[1] = target: T1, G-protein coupled receptor 52 (Homo sapiens, UniProt Q9Y2T5); assay: Agonist activity at human GPR52 expressed in CHO cells assessed as increase in cAMP level after 30 mins by AlphaScreen assay; type: functional, cell-based
T1 sequence (Q9Y2T5 whole entry): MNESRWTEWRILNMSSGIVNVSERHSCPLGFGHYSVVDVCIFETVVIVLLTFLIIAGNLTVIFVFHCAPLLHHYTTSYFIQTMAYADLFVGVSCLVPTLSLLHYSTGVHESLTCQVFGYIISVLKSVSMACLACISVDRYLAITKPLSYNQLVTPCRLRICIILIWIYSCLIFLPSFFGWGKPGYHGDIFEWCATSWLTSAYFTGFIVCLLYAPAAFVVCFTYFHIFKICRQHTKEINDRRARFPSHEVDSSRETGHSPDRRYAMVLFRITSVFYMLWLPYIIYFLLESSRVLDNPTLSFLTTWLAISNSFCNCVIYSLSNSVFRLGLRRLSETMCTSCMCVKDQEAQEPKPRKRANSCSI
In short: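 CHO cells stably expressing human GPR52 (10,000/well) exposed to compound at various concentrations, 30 min, 37°C, in HBSS with 5 mM HEPES pH 7.6, 0.5% BSA, 100 µM IBMX and 100 µM Ro20-1724. AlphaScreen acceptor/donor beads added overnight at room temperature. Response expressed relative to a reference benzofuran agonist (100%). EC50 from mean curves, n = 2–4, 95% CI.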

[2] = target: T1, G-protein coupled receptor 52; assay: Agonist activity at human GPR52 expressed in CHO cells assessed as increase in cAMP level at 1 uM after 30 mins by AlphaScreen assay relative to (N-(2-hydroxyethyl)-3-(2-(3-(trifluoromethyl)benzyl)-1-benzofuran-4-yl)benzamide); type: functional, cell-based
In short: (§1)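 CHO cells stably expressing human GPR52, 10,000 cells per well, exposed to compound 30 min at 37°C in HBSS with 5 mM HEPES pH 7.6, 0.5% BSA, 100 µM IBMX and 100 µM Ro20-1724. cAMP measured by AlphaScreen with acceptor and biotinylated donor beads after overnight room-temperature incubation. Emax set relative to the reference benzofuran benzamide (100%). EC50 taken from mean curves, n = 2–4, with 95% CI.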

[3] = target: T1, G-protein coupled receptor 52; assay: Agonist activity at human GPR52 expressed in CHO cells assessed as increase in cAMP level after 30 mins by AlphaScreen assay relative to (N-(2-hydroxyethyl)-3-(2-(3-(trifluoromethyl)benzyl)-1-benzofuran-4-yl)benzamide); type: functional, cell-based; in short: as §1
[4] = Total clearance in Sprague-Dawley rat at 0.1 mg/kg, iv or 1 mg/kg, po administered as cassette dose by LC/MS/MS analysis; type: ADME, organism-based; conditions: in vivo
In short: (§2)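 Cassette dosing in non-fasted male SD rats (n = 3): i.v. 0.1 mg/kg or p.o. 1 mg/kg. Plasma prepared from blood, deproteinized, centrifuged, supernatant measured by LC/MS/MS. AUC taken over 0–8 h.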

[5] = Oral bioavailability in Sprague-Dawley rat at 1 mg/kg administered as cassette dose by LC-MS/MS analysis; type: ADME, organism-based; conditions: in vivo; in short: as §2
[6] = AUC (0 to 8 hrs) in Sprague-Dawley rat at 1 mg/kg, po administered as cassette dose by LC-MS/MS analysis; type: ADME, organism-based; parameters: time < 8 hr, dose 1 mg/kg, route oral; conditions: in vivo; in short: as §2
[7] = test system: Brain; assay: AUC (0 to 24 hrs) in ICR mouse brain at 10 mg/kg, po by LC/MS/MS analysis; type: ADME, organism-based; parameters: time < 24 hr, dose 10 mg/kg, route oral; conditions: in vivo
In short: (§3)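 Male ICR mice dosed orally at 10 or 30 mg/kg as a suspension in 0.5% methylcellulose. Blood and brain taken at 0.25, 0.5, 1, 2, 4, 8 and 24 h, n = 3 per time point. Plasma separated; brain homogenized in saline. Samples mixed with acetonitrile, centrifuged, supernatant quantified by LC/MS/MS.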

[8] = target: G-protein coupled receptor 52 (Mus musculus) (UniProt P0C5J4); assay: Agonist activity at mouse GPR52 relative to (N-(2-hydroxyethyl)-3-(2-(3-(trifluoromethyl)benzyl)-1-benzofuran-4-yl)benzamide)
Chain of G-protein coupled receptor 52 (Mus musculus) (P0C5J4 whole entry): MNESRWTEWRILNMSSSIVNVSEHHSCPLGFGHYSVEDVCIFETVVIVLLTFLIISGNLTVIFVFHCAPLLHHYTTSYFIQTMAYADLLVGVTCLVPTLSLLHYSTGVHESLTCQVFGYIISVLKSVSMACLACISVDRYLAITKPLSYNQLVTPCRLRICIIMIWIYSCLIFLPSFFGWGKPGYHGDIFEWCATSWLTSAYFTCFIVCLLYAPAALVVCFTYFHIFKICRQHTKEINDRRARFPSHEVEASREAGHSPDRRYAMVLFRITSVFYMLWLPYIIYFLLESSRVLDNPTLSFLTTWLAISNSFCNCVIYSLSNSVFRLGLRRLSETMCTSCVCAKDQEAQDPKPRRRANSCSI

[9] = Cmax in ICR mouse brain at 30 mg/kg, po by LC/MS/MS analysis; type: ADME, organism-based; parameters: dose 30 mg/kg, route oral; in short: as §3
[10] = AUC (0 to 24 hrs) in ICR mouse plasma at 10 mg/kg, po by LC/MS/MS analysis; type: ADME, organism-based; parameters: time < 24 hr, dose 10 mg/kg, route oral; in short: as §3
[11] = MRT in ICR mouse brain at 30 mg/kg, po by LC/MS/MS analysis; type: ADME, organism-based; in short: as §3
[12] = Metabolic stability in human liver microsomes at 1 uM after 15 to 30 mins in presence of NADPH by LC/MS/MS analysis; type: ADME, microsome; conditions: read-out: Stability
In short: (§4)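 Human, rat or mouse liver microsomes (0.2 mg/mL protein) incubated with test compound at 1 µmol/L in 50 mmol/L phosphate buffer pH 7.4. Reaction started with an NADPH-generating system, run 15 and 30 min at 37°C, stopped with acetonitrile. Duplicates. Parent compound loss measured by LC/MS/MS.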

[13] = Tmax in ICR mouse plasma at 10 mg/kg, po by LC/MS/MS analysis; type: ADME, organism-based; in short: as §3
[14] = target: Glutamate [NMDA] receptor (Homo sapiens) (UniProt Q05586+Q12879+Q13224+O15399+O60391+Q14957+Q8TCU5); assay: Inhibition of NMDA receptor (unknown origin) at 10 uM
[15] = target: D(1A) dopamine receptor (Homo sapiens) (UniProt P21728); assay: Inhibition of dopamine D1 receptor (unknown origin) at 10 uM
Chain of D(1A) dopamine receptor (Homo sapiens) (P21728 whole entry): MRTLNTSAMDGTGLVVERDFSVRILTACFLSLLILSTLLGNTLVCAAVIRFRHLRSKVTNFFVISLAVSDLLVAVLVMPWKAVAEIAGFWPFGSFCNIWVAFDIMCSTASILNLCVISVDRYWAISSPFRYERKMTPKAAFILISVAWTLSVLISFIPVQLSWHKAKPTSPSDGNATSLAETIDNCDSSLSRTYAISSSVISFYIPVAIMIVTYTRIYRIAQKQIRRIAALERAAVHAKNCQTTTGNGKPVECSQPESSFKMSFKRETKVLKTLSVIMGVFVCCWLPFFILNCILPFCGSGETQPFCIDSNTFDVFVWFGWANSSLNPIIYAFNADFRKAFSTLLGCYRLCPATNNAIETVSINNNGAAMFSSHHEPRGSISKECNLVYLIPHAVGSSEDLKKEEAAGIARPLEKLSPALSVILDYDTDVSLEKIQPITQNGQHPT

[16] = Cmax in ICR mouse brain at 10 mg/kg, po by LC/MS/MS analysis; type: ADME, organism-based; parameters: dose 10 mg/kg, route oral; in short: as §3
[17] = Cmax in ICR mouse plasma at 10 mg/kg, po by LC/MS/MS analysis; type: ADME, organism-based; parameters: dose 10 mg/kg, route oral; in short: as §3
[18] = AUC (0 to 24 hrs) in ICR mouse plasma at 30 mg/kg, po by LC/MS/MS analysis; type: ADME, organism-based; parameters: time < 24 hr, dose 30 mg/kg, route oral; in short: as §3
[19] = MRT in ICR mouse plasma at 10 mg/kg, po by LC/MS/MS analysis; type: ADME, organism-based; in short: as §3
[20] = Tmax in ICR mouse plasma at 30 mg/kg, po by LC/MS/MS analysis; type: ADME, organism-based; in short: as §3
[21] = MRT in ICR mouse plasma at 30 mg/kg, po by LC/MS/MS analysis; type: ADME, organism-based; in short: as §3
[22] = test system: Mus musculus; assay: Anti-psychotic activity in ICR mouse assessed as inhibition of methamphetamine-induced hyperlocomotion at 10 mg/kg, po pretreated for 60 mins followed by methamphetamine administration measured after 150 mins; type: functional, organism-based
In short: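 Male ICR mice aged 7–8 weeks, housed singly in activity-monitor cages and habituated 60 min. Compound given p.o. (1–30 mg/kg range tested). Methamphetamine 2 mg/kg s.c. given 60 min later. Activity counts recorded for 150 min after compound dosing. Mean ± SEM, t-test and Williams test.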

[23] = target: 5-hydroxytryptamine receptor 2A (Homo sapiens) (UniProt P28223); assay: Inhibition of 5-HT2 receptor (unknown origin) at 10 uM
Chain of 5-hydroxytryptamine receptor 2A (Homo sapiens) (P28223 whole entry): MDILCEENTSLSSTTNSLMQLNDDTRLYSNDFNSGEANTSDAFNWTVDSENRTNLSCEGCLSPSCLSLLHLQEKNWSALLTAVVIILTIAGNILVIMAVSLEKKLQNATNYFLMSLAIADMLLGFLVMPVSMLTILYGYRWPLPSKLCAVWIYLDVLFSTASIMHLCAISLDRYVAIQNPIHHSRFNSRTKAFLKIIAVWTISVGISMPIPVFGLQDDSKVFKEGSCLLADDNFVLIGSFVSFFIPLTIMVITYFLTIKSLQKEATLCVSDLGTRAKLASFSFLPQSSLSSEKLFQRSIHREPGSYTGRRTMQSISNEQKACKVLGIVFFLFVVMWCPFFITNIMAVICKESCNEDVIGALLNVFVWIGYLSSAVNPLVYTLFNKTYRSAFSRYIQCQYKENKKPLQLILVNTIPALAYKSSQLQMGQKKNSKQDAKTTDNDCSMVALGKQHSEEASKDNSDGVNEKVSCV

[24] = Ratio of AUC (0 to 24 hrs) in ICR mouse brain to plasma at 10 mg/kg, po; type: ADME, organism-based; conditions: brain and plasma, read-out: Ratio AUC
[25] = Tmax in ICR mouse brain at 30 mg/kg, po by LC/MS/MS analysis; type: ADME, organism-based; in short: as §3
[26] = target: G-protein coupled receptor 52 (Mus musculus, UniProt P0C5J4); assay: Agonist activity at mouse GPR52
Chain of G-protein coupled receptor 52 (Mus musculus, UniProt P0C5J4) (P0C5J4 whole entry): as the sequence (P0C5J4 whole entry) above

[27] = Cmax in ICR mouse plasma at 30 mg/kg, po by LC/MS/MS analysis; type: ADME, organism-based; parameters: dose 30 mg/kg, route oral; in short: as §3
[28] = Ratio of AUC (0 to 24 hrs) in ICR mouse brain to plasma at 30 mg/kg, po; type: ADME, organism-based; conditions: brain and plasma, read-out: Ratio AUC
[29] = Protein binding in ICR mouse plasma at 1 uM after 24 hrs by LC/MS/MS based equilibrium dailysis method; type: ADME, cell-free; conditions: read-out: PPB (converted)
In short: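 Plasma from male ICR mice spiked with compound at a final 1 µmol/L. Equilibrium dialysis (MWCO 6–8 kDa) against PBS for 24 h at room temperature. Both sides quantified by LC-MS/MS; bound fraction calculated from the plasma and PBS concentrations.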

[30] = test system: Mus musculus; assay: Toxicity in ICR mouse model of methamphetamine-induced hyperlocomotion assessed as cataleptogenic effect at 10 mg/kg, po; type: organism-based; conditions: in vivo
[31] = Metabolic stability in mouse liver microsomes at 1 uM after 15 to 30 mins in presence of NADPH by LC/MS/MS analysis; type: ADME, microsome; conditions: read-out: Stability; in short: as §4
[32] = species on record: Homo sapiens; assay: Inhibition of AMPA receptor (unknown origin) at 10 uM
[33] = Metabolic stability in rat liver microsomes at 1 uM after 15 to 30 mins in presence of NADPH by LC/MS/MS analysis; type: ADME, microsome; conditions: read-out: Stability; in short: as §4
[34] = Tmax in ICR mouse brain at 10 mg/kg, po by LC/MS/MS analysis; type: ADME, organism-based; in short: as §3
[35] = target: dopamine D2L receptor (Homo sapiens, UniProt P14416); assay: Inhibition of dopamine D2L receptor (unknown origin) at 10 uM
Chain of dopamine D2L receptor (P14416 whole entry): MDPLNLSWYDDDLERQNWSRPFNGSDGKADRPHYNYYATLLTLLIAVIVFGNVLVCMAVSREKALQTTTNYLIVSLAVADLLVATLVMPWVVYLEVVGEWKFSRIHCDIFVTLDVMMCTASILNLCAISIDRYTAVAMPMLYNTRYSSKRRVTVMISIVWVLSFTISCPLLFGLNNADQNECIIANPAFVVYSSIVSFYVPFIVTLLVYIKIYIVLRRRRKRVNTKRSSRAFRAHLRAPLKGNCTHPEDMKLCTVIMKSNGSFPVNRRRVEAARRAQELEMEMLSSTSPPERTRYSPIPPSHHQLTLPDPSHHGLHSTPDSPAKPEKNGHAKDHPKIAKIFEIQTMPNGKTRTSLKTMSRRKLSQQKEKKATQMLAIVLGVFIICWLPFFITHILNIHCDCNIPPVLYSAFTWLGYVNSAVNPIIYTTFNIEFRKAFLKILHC

[36] = test system: Brain; assay: AUC (0 to 24 hrs) in ICR mouse brain at 30 mg/kg, po by LC/MS/MS analysis; type: ADME, organism-based; parameters: time < 24 hr, dose 30 mg/kg, route oral; conditions: in vivo; in short: as §3
[37] = MRT in ICR mouse brain at 10 mg/kg, po by LC/MS/MS analysis; type: ADME, organism-based; in short: as §3

Structure (SMILES): Cc1nc(Cc2cccc(C(F)(F)F)c2)sc1-c1ccc(C(N)=O)nc1 [TP-024n]
EC50 [1]: > 1000 nM | Emax [2]: 11%

Structure (SMILES): Cc1cc(C(N)=O)ccc1-c1sc(Cc2cccc(C(F)(F)F)c2)nc1C
EC50 [1]: 1400 nM | Emax [3]: 87%

Structure (SMILES): Cc1cc(-c2sc(Cc3cccc(N(C)C)c3)nc2C)ccc1C(N)=O
EC50 [1]: 690 nM | Emax [3]: 101%

Structure (SMILES): Cc1cc(-c2sc(Cc3cccc(F)c3)nc2C)ccc1C(N)=O
EC50 [1]: 260 nM | Emax [3]: 75%

Structure (SMILES): Cc1nc(Cc2cccc(C(F)(F)F)c2)sc1-c1ccc(C(N)=O)cn1
EC50 [1]: 400 nM | Emax [3]: 70%

Further compounds by falling EC50 [1], results first:

EC50 [1]: 210 nM | Emax [3]: 60%
Structure (SMILES): Cc1cc(-c2sc(Cc3ccc(Cl)cc3)nc2C)ccc1C(N)=O

EC50 [1]: 160 nM | Emax [3]: 85%
Structure (SMILES): COc1cccc(Cc2nc(C)c(-c3ccc(C(N)=O)c(C)c3)s2)c1

AUC [7]: 3.731 µg·h/g | Emax [8]: 114% | clearance [4]: 23.5 mL/min/kg | Cmax [9]: 2330 ng/g | AUC(0-t) at 24 h [10]: 2430 ng·h/mL | MRT [11]: 3.25 h | microsomal CLint at 1 µM [12]: 17 µL/min/mg | Tmax [13]: 30 min | inhibition [14]: < 50% | inhibition [15]: < 50% | Cmax [16]: 1020 ng/g | Cmax [17]: 688 ng/mL | EC50 [1]: 75 nM | bioavailability [5]: 53.8% | AUC(0-t) at 24 h [18]: 6200 ng·h/mL | MRT [19]: 2.29 h | Tmax [20]: 1 h | MRT [21]: 3.54 h | inhibition [23]: < 50% | Kp [24]: 1.53 | Tmax [25]: 1 h | EC50 [26]: 71 nM | Cmax [27]: 1210 ng/mL | Kp [28]: 1.68 | fraction unbound at 24 h, 1 µM [29]: 0.199 | AUC(0-t) at 8 h [6]: 384 ng·h/mL | microsomal CLint at 1 µM [31]: 24 µL/min/mg | inhibition [32]: < 50% | microsomal CLint at 1 µM [33]: 9 µL/min/mg | Tmax [34]: 30 min | inhibition at 10 µM [35]: < 50% | AUC [36]: 10.414 µg·h/g | MRT [37]: 2.06 h | Emax [3]: 122%
Structure (SMILES): Cc1cc(-n2nc(Cc3cc(F)cc(C(F)(F)F)c3)nc2C)ccc1C(N)=O [TP-024]
inhibition [22]: Active | Activity [30]: Non-Toxic

EC50 [1]: 73 nM | Emax [3]: 86%
Structure (SMILES): Cc1cc(-c2sc(Cc3cccc(C(F)(F)F)c3)nc2C)ccc1C(N)=O

clearance [4]: 18.8 mL/min/kg | EC50 [1]: 59 nM | bioavailability [5]: 28.4% | AUC(0-t) at 8 h [6]: 268 ng·h/mL | Emax [3]: 107%
Structure (SMILES): Cc1cc(-n2cc(Cc3cc(F)cc(C(F)(F)F)c3)nc2C)ccc1C(N)=O

clearance [4]: 39.5 mL/min/kg | EC50 [1]: 11 nM | bioavailability [5]: 14% | AUC(0-t) at 8 h [6]: 60.5 ng·h/mL | Emax [3]: 93%
Structure (SMILES): Cc1cc(-c2sc(Cc3cc(F)cc(C(F)(F)F)c3)nc2C)ccc1C(N)=O
